{"source": "ChEMBL document CHEMBL5303300", "about": "“EUbOPEN Chemogenomics Library - Multiplex” (2023)", "key": {"[1]": {"tested_on": "Fibroblast", "experiment": "Multiplex assay against human fibroblast", "assay_type": "toxicity, cell-based", "settings": "number of replicates 2", "outline": "(§1)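 Live cells were stained at seeding with Hoechst33342, BioTracker Green Microtubule Cytoskeleton Dye, MitoTracker Red and Annexin V Alexa Fluor 680. Following compound addition, they were imaged on a CQ1 microscope at 37°C and 5% CO2 and gated by CellPathfinder machine learning into Hoechst high-intensity objects or normal cells, with normal cells split into healthy, pyknosed or fragmented nuclei and pyknosed cells into mitotic or apoptotic. Tubulin, mitochondrial-mass and membrane-permeability phenotypes are per cents of healthy-nucleus cells.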"}, "[2]": {"tested_on": "HEK-293T", "experiment": "Multiplex assay against HEK293T", "assay_type": "toxicity, cell-based", "settings": "human, number of replicates 2", "outline": "as §1"}, "[3]": {"settings": "12 h, 1 µM, compound concentration 1 uM"}, "[4]": {"settings": "12 h, 10 µM, compound concentration 10 uM"}, "[5]": {"settings": "24 h, 1 µM, compound concentration 1 uM"}, "[6]": {"settings": "24 h, 10 µM, compound concentration 10 uM"}, "[7]": {"settings": "48 h, 1 µM, compound concentration 1 uM"}, "[8]": {"settings": "48 h, 10 µM, compound concentration 10 uM"}}, "note": "“And” between values parts separate entries of the source, which are not always exact repeats. Identical values can stand only once.", "data": [{"molecule": "Fc1cccc(-n2cnc3c(NCc4nc5ccc(F)c(F)c5[nH]4)nc(N4CCOCC4)nc32)c1", "values": [{"measurement": "Population Apoptotic (%)", "setting": "[1]; [3]", "value": "46% and 50%"}, {"measurement": "Population Fragmented Nuclei (%)", "setting": "[1]; [3]", "value": "8% and 5%"}, {"measurement": "Population Healthy Nuclei (%)", "setting": "[1]; [3]", "value": "78% and 65%"}, {"measurement": "Population Hoechst High Intensity Objects (%)", "setting": "[1]; [3]", "value": 0, "unit": "%"}, {"measurement": "Population Membrane Permeable-Phenotype (%)", "setting": "[1]; [3]", "value": "5% and 4%"}, {"measurement": "Population Mitochondria Different-Phenotype (%)", "setting": "[1]; [3]", "value": 0, "unit": "%"}, {"measurement": "Population Mitotic Cells (%)", "setting": "[1]; [3]", "value": "53% and 49%"}, {"measurement": "Population Normal (%)", "setting": "[1]; [3]", "value": "99% and 100%"}, {"measurement": "Population Pyknosed Nuclei (%)", "setting": "[1]; [3]", "value": "12% and 28%"}, {"measurement": "Population Tubulin-Different-Phenotype (%)", "setting": "[1]; [3]", "value": "21% and 15%"}, {"measurement": "Total Cell Count", "setting": "[1]; [3]", "value": "211 and 198"}, {"measurement": "Population Apoptotic (%)", "setting": "[1]; [4]", "value": "55% and 40%"}, {"measurement": "Population Fragmented Nuclei (%)", "setting": "[1]; [4]", "value": "6% and 10%"}, {"measurement": "Population Healthy Nuclei (%)", "setting": "[1]; [4]", "value": "63% and 68%"}, {"measurement": "Population Hoechst High Intensity Objects (%)", "setting": "[1]; [4]", "value": 0, "unit": "%"}, {"measurement": "Population Membrane Permeable-Phenotype (%)", "setting": "[1]; [4]", "value": "6% and 8%"}, {"measurement": "Population Mitochondria Different-Phenotype (%)", "setting": "[1]; [4]", "value": "21% and 11%"}, {"measurement": "Population Mitotic Cells (%)", "setting": "[1]; [4]", "value": "44% and 60%"}, {"measurement": "Population Normal (%)", "setting": "[1]; [4]", "value": "99% and 100%"}, {"measurement": "Population Pyknosed Nuclei (%)", "setting": "[1]; [4]", "value": "29% and 21%"}, {"measurement": "Population Tubulin-Different-Phenotype (%)", "setting": "[1]; [4]", "value": "72% and 75%"}, {"measurement": "Total Cell Count", "setting": "[1]; [4]", "value": "152 and 213"}, {"measurement": "Population Apoptotic (%)", "setting": "[1]; [5]", "value": "85% and 72%"}, {"measurement": "Population Fragmented Nuclei (%)", "setting": "[1]; [5]", "value": "12% and 10%"}, {"measurement": "Population Healthy Nuclei (%)", "setting": "[1]; [5]", "value": "44% and 66%"}, {"measurement": "Population Hoechst High Intensity Objects (%)", "setting": "[1]; [5]", "value": 0, "unit": "%"}, {"measurement": "Population Membrane Permeable-Phenotype (%)", "setting": "[1]; [5]", "value": "13% and 5%"}, {"measurement": "Population Mitochondria Different-Phenotype (%)", "setting": "[1]; [5]", "value": 0, "unit": "%"}, {"measurement": "Population Mitotic Cells (%)", "setting": "[1]; [5]", "value": "14% and 27%"}, {"measurement": "Population Normal (%)", "setting": "[1]; [5]", "value": "100% and 99%"}, {"measurement": "Population Pyknosed Nuclei (%)", "setting": "[1]; [5]", "value": "42% and 22%"}, {"measurement": "Population Tubulin-Different-Phenotype (%)", "setting": "[1]; [5]", "value": "25% and 36%"}, {"measurement": "Total Cell Count", "setting": "[1]; [5]", "value": "197 and 196"}, {"measurement": "Population Apoptotic (%)", "setting": "[1]; [6]", "value": "44% and 42%"}, {"measurement": "Population Hoechst High Intensity Objects (%)", "setting": "[1]; [6]", "value": 0, "unit": "%"}, {"measurement": "Population Mitochondria Different-Phenotype (%)", "setting": "[1]; [6]", "value": "57% and 31%"}, {"measurement": "Population Mitotic Cells (%)", "setting": "[1]; [6]", "value": "55% and 57%"}, {"measurement": "Population Normal (%)", "setting": "[1]; [6]", "value": "100% and 99%"}, {"measurement": "Population Pyknosed Nuclei (%)", "setting": "[1]; [6]", "value": "27% and 17%"}, {"measurement": "Population Tubulin-Different-Phenotype (%)", "setting": "[1]; [6]", "value": "100% and 74%"}, {"measurement": "Population Apoptotic (%)", "setting": "[1]; [7]", "value": "85% and 90%"}, {"measurement": "Population Fragmented Nuclei (%)", "setting": "[1]; [7]", "value": "12% and 10%"}, {"measurement": "Population Healthy Nuclei (%)", "setting": "[1]; [7]", "value": "21% and 20%"}, {"measurement": "Population Hoechst High Intensity Objects (%)", "setting": "[1]; [7]", "value": "2% and 0%"}, {"measurement": "Population Membrane Permeable-Phenotype (%)", "setting": "[1]; [7]", "value": "13% and 17%"}, {"measurement": "Population Mitochondria Different-Phenotype (%)", "setting": "[1]; [7]", "value": 2, "unit": "%"}, {"measurement": "Population Mitotic Cells (%)", "setting": "[1]; [7]", "value": "14% and 9%"}, {"measurement": "Population Normal (%)", "setting": "[1]; [7]", "value": "97% and 99%"}, {"measurement": "Population Pyknosed Nuclei (%)", "setting": "[1]; [7]", "value": "66% and 68%"}, {"measurement": "Population Tubulin-Different-Phenotype (%)", "setting": "[1]; [7]", "value": "47% and 28%"}, {"measurement": "Total Cell Count", "setting": "[1]; [7]", "value": "172 and 174"}, {"measurement": "Population Apoptotic (%)", "setting": "[1]; [8]", "value": "77% and 73%"}, {"measurement": "Population Fragmented Nuclei (%)", "setting": "[1]; [8]", "value": "11% and 14%"}, {"measurement": "Population Healthy Nuclei (%)", "setting": "[1]; [8]", "value": "60% and 65%"}, {"measurement": "Population Hoechst High Intensity Objects (%)", "setting": "[1]; [8]", "value": 0, "unit": "%"}, {"measurement": "Population Membrane Permeable-Phenotype (%)", "setting": "[1]; [8]", "value": "1% and 2%"}, {"measurement": "Population Mitochondria Different-Phenotype (%)", "setting": "[1]; [8]", "value": "27% and 23%"}, {"measurement": "Population Mitotic Cells (%)", "setting": "[1]; [8]", "value": "22% and 26%"}, {"measurement": "Population Normal (%)", "setting": "[1]; [8]", "value": 100, "unit": "%"}, {"measurement": "Population Pyknosed Nuclei (%)", "setting": "[1]; [8]", "value": "28% and 19%"}, {"measurement": "Population Tubulin-Different-Phenotype (%)", "setting": "[1]; [8]", "value": "72% and 75%"}, {"measurement": "Total Cell Count", "setting": "[1]; [8]", "value": "140 and 207"}, {"measurement": "Population Apoptotic (%)", "setting": "[2]; [3]", "value": "54% and 71%"}, {"measurement": "Population Fragmented Nuclei (%)", "setting": "[2]; [3]", "value": "7% and 5%"}, {"measurement": "Population Healthy Nuclei (%)", "setting": "[2]; [3]", "value": "81% and 64%"}, {"measurement": "Population Hoechst High Intensity Objects (%)", "setting": "[2]; [3]", "value": "12% and 18%"}, {"measurement": "Population Membrane Permeable-Phenotype (%)", "setting": "[2]; [3]", "value": 2, "unit": "%"}, {"measurement": "Population Mitochondria Different-Phenotype (%)", "setting": "[2]; [3]", "value": "61% and 54%"}, {"measurement": "Population Mitotic Cells (%)", "setting": "[2]; [3]", "value": "45% and 28%"}, {"measurement": "Population Normal (%)", "setting": "[2]; [3]", "value": "87% and 81%"}, {"measurement": "Population Pyknosed Nuclei (%)", "setting": "[2]; [3]", "value": "10% and 29%"}, {"measurement": "Population Tubulin-Different-Phenotype (%)", "setting": "[2]; [3]", "value": "86% and 80%"}, {"measurement": "Total Cell Count", "setting": "[2]; [3]", "value": "334 and 362"}, {"measurement": "Population Apoptotic (%)", "setting": "[2]; [4]", "value": "69% and 80%"}, {"measurement": "Population Fragmented Nuclei (%)", "setting": "[2]; [4]", "value": "1% and 4%"}, {"measurement": "Population Healthy Nuclei (%)", "setting": "[2]; [4]", "value": "80% and 73%"}, {"measurement": "Population Hoechst High Intensity Objects (%)", "setting": "[2]; [4]", "value": "6% and 11%"}, {"measurement": "Population Membrane Permeable-Phenotype (%)", "setting": "[2]; [4]", "value": "2% and 3%"}, {"measurement": "Population Mitochondria Different-Phenotype (%)", "setting": "[2]; [4]", "value": "81% and 68%"}, {"measurement": "Population Mitotic Cells (%)", "setting": "[2]; [4]", "value": "30% and 20%"}, {"measurement": "Population Normal (%)", "setting": "[2]; [4]", "value": "93% and 88%"}, {"measurement": "Population Pyknosed Nuclei (%)", "setting": "[2]; [4]", "value": "18% and 22%"}, {"measurement": "Population Tubulin-Different-Phenotype (%)", "setting": "[2]; [4]", "value": 94, "unit": "%"}, {"measurement": "Total Cell Count", "setting": "[2]; [4]", "value": "319 and 328"}, {"measurement": "Population Apoptotic (%)", "setting": "[2]; [5]", "value": "65% and 77%"}, {"measurement": "Population Fragmented Nuclei (%)", "setting": "[2]; [5]", "value": "3% and 7%"}, {"measurement": "Population Healthy Nuclei (%)", "setting": "[2]; [5]", "value": "83% and 57%"}, {"measurement": "Population Hoechst High Intensity Objects (%)", "setting": "[2]; [5]", "value": "22% and 24%"}, {"measurement": "Population Membrane Permeable-Phenotype (%)", "setting": "[2]; [5]", "value": "0% and 1%"}]}]}
